Reference: ChEMBL document CHEMBL1132771, “Analogues of SB-203207 as inhibitors of tRNA synthetases” (Bioorg Med Chem Lett, 2000)
In brackets after ≈: the same amount, converted by molar mass. Each block holds one compound with its values, some of them ahead of it. Activity calls are given as the source filed them. The rule behind the calls is not given here.

Key:
[1] = molecular target: T1, Isoleucyl-tRNA synthetase (Rattus norvegicus) (UniProt O35880); assay: Compound (100 uM) was evaluated for its inhibitory activity against Isoleucyl-tRNA synthetase from rat liver
T1 sequence (whole entry): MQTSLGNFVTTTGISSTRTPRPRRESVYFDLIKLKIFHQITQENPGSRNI

[2] = molecular target: T2, Isoleucine--tRNA ligase (Staphylococcus aureus) (UniProt P41972); assay: Compound (100 uM) was evaluated for its inhibitory activity against Isoleucyl-tRNA synthetase from staphylococcus aureus WCUH29
T2 sequence (whole entry): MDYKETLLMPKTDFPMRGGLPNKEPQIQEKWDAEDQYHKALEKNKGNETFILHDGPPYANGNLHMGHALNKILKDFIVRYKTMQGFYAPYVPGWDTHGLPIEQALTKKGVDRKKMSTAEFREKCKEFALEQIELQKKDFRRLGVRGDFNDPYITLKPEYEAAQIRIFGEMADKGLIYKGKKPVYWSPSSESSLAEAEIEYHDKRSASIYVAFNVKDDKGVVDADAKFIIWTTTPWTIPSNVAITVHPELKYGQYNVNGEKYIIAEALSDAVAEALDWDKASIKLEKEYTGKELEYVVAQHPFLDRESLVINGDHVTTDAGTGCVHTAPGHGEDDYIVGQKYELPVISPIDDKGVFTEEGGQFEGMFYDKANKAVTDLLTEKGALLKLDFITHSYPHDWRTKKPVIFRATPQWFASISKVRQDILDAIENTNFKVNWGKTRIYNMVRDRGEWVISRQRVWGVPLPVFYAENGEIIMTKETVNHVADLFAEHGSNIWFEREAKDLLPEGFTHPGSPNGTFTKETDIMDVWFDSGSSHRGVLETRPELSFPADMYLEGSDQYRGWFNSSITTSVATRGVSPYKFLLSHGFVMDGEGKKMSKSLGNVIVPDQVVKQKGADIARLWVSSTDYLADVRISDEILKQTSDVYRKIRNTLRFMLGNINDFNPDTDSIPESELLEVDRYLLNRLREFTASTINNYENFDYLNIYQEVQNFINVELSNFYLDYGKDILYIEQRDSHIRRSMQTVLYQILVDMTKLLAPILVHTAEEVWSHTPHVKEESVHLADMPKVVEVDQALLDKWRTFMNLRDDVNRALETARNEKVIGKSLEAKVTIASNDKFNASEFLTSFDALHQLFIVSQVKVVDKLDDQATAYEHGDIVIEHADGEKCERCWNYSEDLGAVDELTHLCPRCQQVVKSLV

[3] = test system: Staphylococcus aureus; assay: Compound (100 uM) was evaluated for its inhibitory activity against VRS (valyl tRNA synthetase) from staphylococcus aureus WCUH29; no inhibition
[4] = test system: Leucine--tRNA ligase (Staphylococcus aureus); assay: Compound (100 uM) was evaluated for its inhibitory activity against Leucyl-tRNA synthetase from staphylococcus aureus WCUH29; no inhibition
[5] = Compound was evaluated for its inhibitory activity against VRS (valyl tRNA synthetase) from staphylococcus aureus WCUH29
[6] = test system: Staphylococcus aureus; assay: Compound was evaluated for the antibacterial activity against Staphylococcus aureus WCUH 29; assay type: functional
How it was run: (§1)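 Broth microdilution MIC. Compounds in DMSO, diluted 1:10 in water to a 256 µg mL-1 stock, then serially diluted in supplemented cation-adjusted Mueller Hinton broth. Each well received an equal volume of isolate suspension (~1 × 10^6 cfu mL-1). Final concentrations were 0.06–64 µg mL-1. Plates were incubated at 35 °C in ambient air for 18–24 h, and the MIC was read with a mirror reader.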

[7] = test system: Haemophilus influenzae; assay: Compound was evaluated for the antibacterial activity against Haemophilus influenzae Q1; assay type: functional; how it was run: as §1
[8] = molecular target: T3, Isoleucyl-tRNA synthetase (Rattus norvegicus, UniProt O35880); assay: Compound was evaluated for its inhibitory activity against Isoleucyl-tRNA synthetase from rat liver
T3 sequence (O35880 whole entry): T1 sequence (whole entry)

[9] = test system: Escherichia coli; assay: Compound was evaluated for the antibacterial activity against Escherichia coli 120 AcrAB-; assay type: functional; how it was run: as §1
[10] = test system: Enterococcus faecalis; assay: Compound was evaluated for the antibacterial activity against Enterococcus faecalis 1; assay type: functional; how it was run: as §1
[11] = test system: Staphylococcus aureus; assay: Compound was evaluated for the antibacterial activity against Staphylococcus aureus oxford; assay type: functional; how it was run: as §1
[12] = test system: Moraxella catarrhalis; assay: Compound was evaluated for the antibacterial activity against Moraxella catarrhalis 1502; assay type: functional; how it was run: as §1
[13] = molecular target: T4, Isoleucine--tRNA ligase (Staphylococcus aureus, UniProt P41972); assay: Compound was evaluated for its inhibitory activity against Isoleucyl-tRNA synthetase from staphylococcus aureus WCUH29
T4 sequence (P41972 whole entry): T2 sequence (whole entry)

[14] = test system: Streptococcus pneumoniae; assay: Compound was evaluated for the antibacterial activity against Streptococcus pneumoniae ERY2; assay type: functional; how it was run: as §1
[15] = test system: Haemophilus influenzae; assay: Compound was evaluated for the antibacterial activity against Haemophilus influenzae NEMC1; assay type: functional; how it was run: as §1
[16] = test system: Streptococcus pneumoniae; assay: Compound was evaluated for the antibacterial activity against Streptococcus pneumoniae N1387; assay type: functional; how it was run: as §1
[17] = test system: Enterococcus faecalis; assay: Compound was evaluated for the antibacterial activity against Enterococcus faecalis 7; assay type: functional; how it was run: as §1
[18] = test system: Streptococcus pneumoniae; assay: Compound was evaluated for the antibacterial activity against Streptococcus pneumoniae 1629; assay type: functional; how it was run: as §1
[19] = test system: Escherichia coli; assay: Compound was evaluated for the antibacterial activity against Escherichia coli 763 AcrABEFD; assay type: functional; how it was run: as §1
[20] = test system: Staphylococcus aureus; assay: Compound (100 uM) was evaluated for its inhibitory activity against VRS (valyl tRNA synthetase) from staphylococcus aureus WCUH29
[21] = test system: Leucine--tRNA ligase (Staphylococcus aureus); assay: Compound (100 uM) was evaluated for its inhibitory activity against Leucyl-tRNA synthetase from staphylococcus aureus WCUH29
[22] = test system: Staphylococcus aureus; assay: Compound (10 uM) was evaluated for its inhibitory activity against VRS (valyl tRNA synthetase) from staphylococcus aureus WCUH29; no inhibition
[23] = test system: Leucine--tRNA ligase (Staphylococcus aureus); assay: Compound (10 uM) was evaluated for its inhibitory activity against Leucyl-tRNA synthetase from staphylococcus aureus WCUH29; no inhibition

- inhibition [1]: 9%
- inhibition [2]: 18%
- inhibition [3]: inactive
- inhibition [4]: inactive
Structure (SMILES): CC[C@H](C)CC(=O)NS(=O)(=O)CC(=O)N[C@@]1(C(=O)OC)[C@@H](OC(=O)C[C@@H](C)CC)C[C@H]2C(C(N)=O)=CN(C)C[C@H]21

- inhibition [1]: 20%
- inhibition [2]: 19%
- inhibition [3]: 6%
- inhibition [4]: inactive
Structure (SMILES): CC[C@H](C)CC(=O)NS(=O)(=O)CC(=O)N[C@@]1(C(=O)OCc2ccccc2)[C@@H](OC(=O)C[C@@H](C)CC)C[C@H]2C(C(N)=O)=CN(C)C[C@H]21

- IC50 [5]: 0.29 µM
- MIC [6]: > 64 µg/mL
- MIC [7]: 64 µg/mL (≈ 131 µM)
- IC50 [8]: 0.068 µM
- MIC [9]: > 64 µg/mL
- MIC [10]: > 64 µg/mL
- MIC [11]: > 64 µg/mL
- MIC [12]: > 64 µg/mL
- IC50 [13]: 0.91 µM
- MIC [14]: 16 µg/mL (≈ 32.7 µM)
- MIC [15]: 64 µg/mL (≈ 131 µM)
- MIC [16]: 64 µg/mL (≈ 131 µM)
- MIC [17]: > 64 µg/mL
- MIC [18]: 32 µg/mL (≈ 65.4 µM)
- MIC [19]: > 64 µg/mL
Structure (SMILES): CC(C)C[C@H](N)C(=O)NS(=O)(=O)CC(=O)N[C@]1(C(=O)O)[C@@H]2CN(C)C=C(C(N)=O)[C@@H]2C[C@@H]1O

- IC50 [5]: 0.126 µM
- MIC [6]: > 64 µg/mL
- MIC [7]: 64 µg/mL (≈ 131 µM)
- IC50 [8]: 0.0042 µM
- MIC [9]: > 64 µg/mL
- MIC [10]: > 64 µg/mL
- MIC [11]: > 64 µg/mL
- MIC [12]: > 64 µg/mL
- IC50 [13]: 0.014 µM
- MIC [14]: 64 µg/mL (≈ 131 µM)
- MIC [15]: 64 µg/mL (≈ 131 µM)
- MIC [16]: > 64 µg/mL
- MIC [17]: > 64 µg/mL
- MIC [18]: > 64 µg/mL
- MIC [19]: > 64 µg/mL
Structure (SMILES): CC[C@H](C)[C@H](N)C(=O)NS(=O)(=O)CC(=O)N[C@]1(C(=O)O)[C@@H]2CN(C)C=C(C(N)=O)[C@@H]2C[C@@H]1O

- inhibition [20]: 40%
- IC50 [8]: 0.017 µM
- IC50 [13]: 0.06 µM
Structure (SMILES): CC[C@H](C)[C@H](N)C(=O)NS(=O)(=O)CC(=O)N[C@]1(C(=O)OC)[C@@H]2CN(C)C=C(C(N)=O)[C@@H]2C[C@@H]1O

- inhibition [1]: 25%
- inhibition [2]: 23%
- inhibition [3]: inactive
- inhibition [21]: 13%
Structure (SMILES): CC[C@H](C)CC(=O)NS(=O)(=O)CC(=O)N[C@]1(C(=O)OC)[C@@H]2CN(C)C=C(C(N)=O)[C@@H]2C[C@@H]1O

- inhibition [20]: 65%
- IC50 [8]: 6.1 µM
- IC50 [13]: 14.6 µM
Structure (SMILES): CC[C@H](C)CC(=O)NS(=O)(=O)CC(=O)N[C@@]1(C(=O)O)[C@@H](OC(=O)C[C@@H](C)CC)C[C@H]2C(C(N)=O)=CN(C)C[C@H]21

- inhibition [2]: 46%
- IC50 [8]: 0.5 µM
- inhibition [3]: inactive
- inhibition [4]: inactive
Structure (SMILES): CC[C@H](C)[C@H](NC(=O)OCc1ccccc1)C(=O)NS(=O)(=O)CC(=O)N[C@@]1(C(=O)OC)[C@@H](OC(=O)[C@@H](NC(=O)OCc2ccccc2)[C@@H](C)CC)C[C@H]2C(C(N)=O)=CN(C)C[C@H]21

- inhibition [22]: inactive
- IC50 [8]: 0.025 µM
- IC50 [13]: 0.12 µM
- inhibition [23]: inactive
Structure (SMILES): CC[C@H](C)[C@H](N)C(=O)NS(=O)(=O)CC(=O)N[C@]1(C(=O)OCc2ccccc2)[C@@H]2CN(C)C=C(C(N)=O)[C@@H]2C[C@@H]1O

- IC50 [5]: 0.03 µM
- IC50 [8]: 0.0029 µM
- IC50 [13]: 0.037 µM
Structure (SMILES): CC(C)[C@H](N)C(=O)NS(=O)(=O)CC(=O)N[C@]1(C(=O)O)[C@@H]2CN(C)C=C(C(N)=O)[C@@H]2C[C@@H]1O

- IC50 [8]: 22.3 µM
- inhibition [3]: inactive
- IC50 [13]: 3.27 µM
Structure (SMILES): CC[C@H](C)CC(=O)NS(=O)(=O)CC(=O)N[C@]1(C(=O)O)[C@@H]2CN(C)C=C(C(N)=O)[C@@H]2C[C@@H]1O
